{
  "source": "paper PMC3808079",
  "about": "(Oncogene, 2012)",
  "key": {"LN229 cells [1]": {"system": "LN229 cells", "assay": "Transwell", "format": "cell-based, human", "details": "synthetic peptide 50 μM, 16 h, Figure 6c", "how_it_was_run": "(§1)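 Cells (1 × 10^5/well) were seeded in six-well plates and treated with test peptides (50 μM) for 16 h. Invasion through Matrigel was measured in a transwell system (8 μm pore polycarbonate membrane). Mean±s.d. of 3–4 independent experiments; Student's t-test.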"}, "LN-Z308 cells [2]": {"system": "LN-Z308 cells", "assay": "Transwell", "format": "cell-based, human", "details": "synthetic peptide 50 μM, 16 h, Figure 6c", "how_it_was_run": "as §1"}, "PIKE-A/Akt interaction [3]": {"target": "T1, PIKE-A/Akt interaction (Homo sapiens, UniProt P31749+Q99490)", "T1 sequence (Q99490 1-836 isoform Q99490-2)": "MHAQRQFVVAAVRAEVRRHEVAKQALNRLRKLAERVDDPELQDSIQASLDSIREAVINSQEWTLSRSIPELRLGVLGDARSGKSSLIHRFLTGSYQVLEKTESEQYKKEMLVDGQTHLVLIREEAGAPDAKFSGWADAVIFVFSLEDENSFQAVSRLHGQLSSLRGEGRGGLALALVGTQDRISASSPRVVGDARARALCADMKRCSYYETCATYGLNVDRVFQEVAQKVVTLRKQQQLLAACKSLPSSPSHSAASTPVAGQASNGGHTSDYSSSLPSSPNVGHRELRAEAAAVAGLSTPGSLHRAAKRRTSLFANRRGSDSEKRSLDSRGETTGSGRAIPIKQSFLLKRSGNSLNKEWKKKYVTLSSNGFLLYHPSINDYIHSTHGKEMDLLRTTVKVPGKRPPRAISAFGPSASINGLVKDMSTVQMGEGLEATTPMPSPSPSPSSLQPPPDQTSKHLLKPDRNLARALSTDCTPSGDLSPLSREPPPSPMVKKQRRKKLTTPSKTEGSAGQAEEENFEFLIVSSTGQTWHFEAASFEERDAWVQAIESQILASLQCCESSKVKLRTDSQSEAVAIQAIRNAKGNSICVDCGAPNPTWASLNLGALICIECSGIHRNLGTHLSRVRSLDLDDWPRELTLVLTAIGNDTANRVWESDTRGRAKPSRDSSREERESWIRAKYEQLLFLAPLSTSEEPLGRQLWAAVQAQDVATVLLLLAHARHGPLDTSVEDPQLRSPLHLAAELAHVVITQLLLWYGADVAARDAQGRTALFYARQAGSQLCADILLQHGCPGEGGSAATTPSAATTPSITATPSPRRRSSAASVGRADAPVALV", "T1 sequence (P31749 whole entry)": "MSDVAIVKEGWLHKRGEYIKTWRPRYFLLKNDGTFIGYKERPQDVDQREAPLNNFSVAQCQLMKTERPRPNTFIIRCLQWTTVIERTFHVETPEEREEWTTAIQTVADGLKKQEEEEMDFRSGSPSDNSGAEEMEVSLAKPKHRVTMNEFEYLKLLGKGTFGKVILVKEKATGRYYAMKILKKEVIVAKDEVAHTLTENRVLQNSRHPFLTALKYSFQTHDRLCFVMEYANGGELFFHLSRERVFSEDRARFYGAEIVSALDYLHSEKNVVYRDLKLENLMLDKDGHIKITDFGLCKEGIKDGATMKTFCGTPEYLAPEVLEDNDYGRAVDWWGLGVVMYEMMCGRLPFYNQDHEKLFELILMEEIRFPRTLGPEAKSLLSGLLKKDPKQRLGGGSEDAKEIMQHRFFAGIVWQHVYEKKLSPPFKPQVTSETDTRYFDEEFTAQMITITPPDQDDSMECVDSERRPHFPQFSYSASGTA", "assay": "In vitro binding assay, GST-PIKE-A", "details": "short synthetic peptides; Figure 5b", "how_it_was_run": "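Purified recombinant GST-PIKE-A (a.a. 1–356) was bound to glutathione beads and incubated, with test peptides, with lysates of HEK293 cells transfected with HA-Akt, 3 h at 4 °C. Bead-bound proteins were run on 10% SDS-PAGE and immunoblotted with anti-HA. GST proteins were verified by Coomassie staining.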"}, "[4]": {"system": "Akt signaling in LN-Z308 cells", "assay": "Immunoblotting of Akt phosphorylation and downstream signaling", "format": "cell-based, human", "details": "peptide-treated cell lysates, dose-dependent, immunoblot, Figure 7b"}, "PIKE-A/Akt interaction [5]": {"target": "T1, PIKE-A/Akt interaction", "assay": "ELISA-based protein interaction assay", "format": "binding", "details": "peptide 10 μM; Figure 5c"}, "LN-Z308 cells [6]": {"system": "LN-Z308 cells", "assay": "Cell viability assay", "format": "cell-based, human", "how_it_was_run": "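Cells (5 × 10^3/well) grown in DMEM/10% FBS were seeded in 96-well plates. Next day, medium was replaced with fresh medium containing test peptides (50 μM) or vehicle, for 16 h at 37 °C. For combinations, cells got various concentrations of the test peptide with TMZ (25 μM) or BCNU (50 μM). Viability was read by MTT. Mean±s.d., 3–4 independent experiments; Student's t-test.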"}, "LN229 cells [7]": {"system": "LN229 cells", "assay": "Colony formation assay", "format": "cell-based, human", "details": "Figure 6e; for Colony numbers: drug alone, soft agar, 2 weeks", "how_it_was_run": "(§2)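 Soft-agar assay: 50 000 cells per well in 0.4% agar with 10% FBS in DMEM, plated over a 0.6% agar base, with test peptide, drug or vehicle. Combinations used various doses of the test peptide with TMZ or BCNU. Cells grew 2 weeks at 37 °C. Colonies were stained with MTT, counted and normalized to vehicle (%). Mean±s.d.; Student's t-test.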"}, "LN229 cells [8]": {"system": "LN229 cells", "assay": "Cell viability assay", "format": "cell-based, human"}, "[9]": {"system": "PIKE-A/Akt interaction in HEK293 cells", "assay": "GST pull-down from co-transfected HEK293 cells treated with synthetic peptides", "format": "cell-based", "details": "sp2 50 μM, Figure 5f", "how_it_was_run": "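HEK293 cells were co-transfected with GST-PIKE-A and HA-Akt, then treated with 50 μM test peptide in culture medium for various times up to 24 h. GST-PIKE-A was pulled down on glutathione beads, and associated HA-Akt was detected by anti-HA immunoblot.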"}, "PIKE-A/Akt interaction [10]": {"target": "T1, PIKE-A/Akt interaction", "format": "binding", "how_it_was_run": "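HEK293 cells were co-transfected with GST-PIKE-A and HA-Akt. After 40 h, lysates were collected and GST-PIKE-A was pulled down on glutathione beads in the presence of test peptides. Bound HA-Akt was detected by anti-HA immunoblot. GST-PIKE-A was verified with anti-GST-HRP.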"}, "LN-Z308 cells [11]": {"system": "LN-Z308 cells", "assay": "Colony formation assay", "format": "cell-based, human", "details": "for Colony numbers: drug alone, soft agar, 2 weeks", "how_it_was_run": "as §2"}, "LN-Z308 cells [12]": {"system": "LN-Z308 cells", "assay": "Cell migration, wound-healing assay", "format": "cell-based, human", "details": "synthetic peptide 50 μM, 10 h, Figure 6b", "how_it_was_run": "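LN-Z308 monolayers were grown to confluence in six-well plates and scratched with a pipette tip, then washed to remove nonadherent cells. Medium containing test peptides (50 μM) or DMSO was added at 0 h, and cells were incubated 10 h. Wound area was imaged by light microscopy. % wound healed = 100-[(final area/initial area) × 100%]. Mean±s.d. of three or four independent experiments; Student's t-test.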"}, "[13]": {"details": "synthetic peptide 50 μM, 16 h, Figure 6a"}, "[14]": {"details": "sp2 various concentrations + TMZ 25 μM, 16 h, Figure 6d"}, "[15]": {"details": "various concentrations of sp2, 16 h, Figure 6d"}},
  "note": "Ends that are not written are not given here.",
  "data": [
    {"molecule": "DARSG [sp4]", "values": [
      {"measurement": "Invasive activity", "setting": "LN229 cells [1]", "result": "did not significantly affect"},
      {"measurement": "Invasive activity", "setting": "LN-Z308 cells [2]", "result": "did not significantly affect"},
      {"measurement": "Interaction between a fragment of PIKE-A (1–356 a.a.) and Akt", "setting": "PIKE-A/Akt interaction [3]", "result": "decreased the interaction"},
      {"measurement": "Akt T308 and S473 phosphorylation", "setting": "[4]", "result": "no effect on Akt phosphorylation"},
      {"measurement": "Disruption of the interaction between PIKE-A and Akt (ELISA, RLU)", "setting": "PIKE-A/Akt interaction [5]", "result": "failed to block the PIKE-A/Akt interaction"},
      {"measurement": "Cell viability (MTT)", "setting": "LN-Z308 cells [6]; [13]", "result": "no effect"}
    ]},
    {"molecule": "PELRLGVL [sp2]", "values": [
      {"measurement": "Invasive activity", "setting": "LN229 cells [1]", "result": "strongly inhibited the invasive activity"},
      {"measurement": "Invasive activity", "setting": "LN-Z308 cells [2]", "result": "strongly inhibited the invasive activity"},
      {"measurement": "Colony formation inhibitory effect of TMZ and BCNU on co-treatment with sp2", "setting": "LN229 cells [7]; sp2 + TMZ or BCNU", "result": "additive trend also applied"},
      {"measurement": "Interaction between a fragment of PIKE-A (1–356 a.a.) and Akt", "setting": "PIKE-A/Akt interaction [3]", "result": "decreased the interaction"},
      {"measurement": "Akt T308 and S473 phosphorylation", "setting": "[4]", "result": "diminished"},
      {"measurement": "Cell viability (MTT), co-treatment of sp2 with TMZ", "setting": "LN229 cells [8]; [14]", "result": "inhibitory trend was similar"},
      {"measurement": "Cell viability (MTT)", "setting": "LN229 cells [8]; [13]", "result": "not in LN229 cells"},
      {"measurement": "Cell viability (MTT), sp2 alone", "setting": "LN229 cells [8]; [15]", "result": "not as evident as in LN-Z308 cells"},
      {"measurement": "Inhibition of PIKE-A binding to Akt at 24 h", "setting": "[9]; 24 h in cell culture medium", "result": "lost its suppressive activity"},
      {"measurement": "Time at which inhibition of PIKE-A binding to Akt was seen", "setting": "[9]; time course", "result": 4, "unit": "h"},
      {"measurement": "Time of peak inhibition of PIKE-A binding to Akt", "setting": "[9]; time course", "result": 16, "unit": "h"},
      {"measurement": "Inhibitory effect on the PIKE-A/Akt interaction, GST pull-down", "setting": "PIKE-A/Akt interaction [10]; GST pull-down as in Figure 2, Figure 5e", "result": "inhibited the binding"},
      {"measurement": "Colony formation inhibitory effect of TMZ and BCNU on co-treatment with sp2", "setting": "LN-Z308 cells [11]; 50 μM sp2 + TMZ or BCNU, Figure 6e", "result": "substantially increased"},
      {"measurement": "Colony formation, sp2", "setting": "LN-Z308 cells [11]; summary statement of Figure 6", "result": "strongly inhibits"},
      {"measurement": "Cell viability (MTT), co-treatment of sp2 with TMZ", "setting": "LN-Z308 cells [6]; [14]", "result": "additive effect"},
      {"measurement": "Cell viability (MTT)", "setting": "LN-Z308 cells [6]; [13]", "result": "selectively decreased LN-Z308 cell viability"},
      {"measurement": "Cell viability (MTT), sp2 alone", "setting": "LN-Z308 cells [6]; [15]", "result": "suppressive activity of sp2 on LN-Z308 cell viability, which occurred in a dose-dependent manner"},
      {"measurement": "Cell migration", "setting": "LN-Z308 cells [12]", "result": "strongly inhibits"}
    ]},
    {"molecule": "TGSYQ [sp6]", "values": [
      {"measurement": "Invasive activity", "setting": "LN229 cells [1]", "result": "did not significantly affect"},
      {"measurement": "Invasive activity", "setting": "LN-Z308 cells [2]", "result": "did not significantly affect"},
      {"measurement": "Interaction between a fragment of PIKE-A (1–356 a.a.) and Akt", "setting": "PIKE-A/Akt interaction [3]", "result": "decreased the interaction"},
      {"measurement": "Cell viability (MTT)", "setting": "LN229 cells [8]; [13]", "result": "not in LN229 cells"},
      {"measurement": "Disruption of the interaction between PIKE-A and Akt (ELISA, RLU)", "setting": "PIKE-A/Akt interaction [5]", "result": "failed to block the PIKE-A/Akt interaction"},
      {"measurement": "Cell viability (MTT)", "setting": "LN-Z308 cells [6]; [13]", "result": "selectively decreased LN-Z308 cell viability"}
    ]},
    {"molecule": "DARSGKSSLIHRFLTGSYQ [PP2]", "values": [
      {"measurement": "Inhibition of the PIKE-A/Akt interaction, GST pull-down", "setting": "PIKE-A/Akt interaction [10]; peptide up to 10 μM, Figure 2f", "result": "did not demonstrate an inhibitory effect"},
      {"measurement": "Disruption of the interaction between PIKE-A and Akt (ELISA, RLU)", "setting": "PIKE-A/Akt interaction [5]", "result": "failed to block the PIKE-A/Akt interaction"}
    ]},
    {"molecule": "O=NN(CCCl)C(=O)NCCCl", "note": "[BCNU, Carmustine, reference compound]", "values": [
      {"measurement": "Colony numbers", "setting": "LN229 cells [7]", "result": "decreased the colony numbers"},
      {"measurement": "Cell viability (MTT)", "setting": "LN229 cells [8]; BCNU 50 μM, 24 h, after 40 h plasmid transfection, Figure 4c", "result": "reduced cell viability regardless of peptide transfection"},
      {"measurement": "Colony numbers", "setting": "LN-Z308 cells [11]; Figure 6e", "result": "decreased the colony numbers"}
    ]},
    {"molecule": "LKKDPK [sp9]", "values": [
      {"measurement": "Interaction between a fragment of PIKE-A (1–356 a.a.) and Akt", "setting": "PIKE-A/Akt interaction [3]", "result": "decreased the interaction"}
    ]},
    {"molecule": "Cn1nnc2c(C(N)=O)ncn2c1=O", "note": "[TMZ, temozolomide, reference compound]", "values": [
      {"measurement": "Colony numbers", "setting": "LN229 cells [7]", "result": "decreased the colony numbers"},
      {"measurement": "Cell viability (MTT)", "setting": "LN229 cells [8]; TMZ 25 μM, 16 h, Figure 6d", "result": "potently decreased"},
      {"measurement": "Cell viability (MTT)", "setting": "LN229 cells [8]; TMZ 25 μM, 24 h, compared with vehicle, Figure 4c", "result": "modest effect in repressing LN229 cell viability"},
      {"measurement": "Colony numbers", "setting": "LN-Z308 cells [11]; Figure 6e", "result": "decreased the colony numbers"},
      {"measurement": "Cell viability (MTT)", "setting": "LN-Z308 cells [6]; TMZ 25 μM, 16 h, Figure 6d", "result": "potently decreased"}
    ]}
  ]
}
